Experimental data as given in ChEMBL document CHEMBL1123657, “Anthrapyrazole anticancer agents. Synthesis and structure-activity relationships against murine leukemias” (J Med Chem, 1987).

Experiments:
L1210 = experiment: Tested in vitro against murine L1210 leukemia.; format: functional, cell-based; settings: Mus musculus
P388 [1] = experiment: Optimal dose per injection in mg/kg required to inhibit growth of P388 leukemia cells in mice; format: functional, Mus musculus
Procedure, shortened: (§1)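 P388 leukemia implanted ip in mice; drug given ip on days 1 and 5 (ip/ip; D1,5), dosed in mg/kg per injection. Read-out is treated/control (T/C, %) with cures counted, reported at the optimal dose.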

P388 [2] = experiment: Inhibition of P388 leukemia cells in mice, measured as percent treated to the control values with the number of 30 day survivors; format: functional, Mus musculus; procedure, shortened: as §1
P388 [3] = experiment: Activity against P388 leukemia cells in mice, by intraperitoneal dosing and net log tumor cell kill was reported; format: functional, Mus musculus

Row | SMILES | IC50 (L1210) [nM] | Dose (P388 [1]) [mg/kg] | T/C (P388 [2]) [%] | Activity (P388 [3])
1 | Cl.O=C1c2c(NCCNCCO)cccc2-c2nn(CCNCCO)c3cccc1c23 | 390 | 12.5 | 133 | -0.3
2 | CN(C)CCCn1nc2c3c(c(NCCCN)ccc31)C(=O)c1c(O)ccc(O)c1-2.Cl | 800 | 25 | 212 | 4
3 | CCN(CC)CCn1nc2c3c(c(NCCNCCO)ccc31)C(=O)c1ccccc1-2.Cl | 32 | 25 | 169 | 2.6
4 | CCN(CC)CCNc1ccc2c3c(nn2CCO)-c2c(O)ccc(O)c2C(=O)c13.Cl | 730 | 400 | 190 | 4.6
5 | Cl.Cn1nc2c3c(cccc31)C(=O)c1c(NCCNCCO)cccc1-2 | 1200 | 200 | 118 | -1.3
6 | Cl.NCCNc1ccc2c3c(nn2CCNCCO)-c2c(O)ccc(O)c2C(=O)c13 | 1600 | 3.12 | 197 | 4.8
7 | Br.CCN(CC)CCn1nc2c3c(c(NCCNC)ccc31)C(=O)c1c(O)ccc(O)c1-2 | 7400 | 25 |  | >7.1
8 | Cl.Cn1nc2c3c(c(NCCNCCO)ccc31)C(=O)c1ccccc1-2 | 710 | 100 | 136 | -0.2
9 | Cl.Cn1nc2c3c(c(NCCNCCO)ccc31)C(=O)c1c(O)ccc(O)c1-2 | 150 | 100 |  | 2.9
10 | Cl.NCCNCCNc1ccc2c3c(nn2CCNCCO)-c2c(O)ccc(O)c2C(=O)c13 | 330 | 25 | 277 | >6.6
11 | Cl.NCCNc1ccc2c3c(nn2CCO)-c2c(O)ccc(O)c2C(=O)c13 | 480 | 100 | 196 | 6.8
12 | CN(C)CCn1nc2c3c(c(NCCCN)ccc31)C(=O)c1c(O)ccc(O)c1-2.Cl | 540 | 12.5 | 208 | 4.7
13 | CN(C)CCNc1ccc2c3c(nn2CCNCCO)-c2ccccc2C(=O)c13.Cl | 32 | 6.25 | 174 | 3.1
14 | CCN(CC)CCNc1ccc2c3c(nn2C)-c2c(O)ccc(O)c2C(=O)c13.Cl | 450 | 400 | 152 | 1.3
15 | CN(C)CCNc1ccc2c3c(nn2Cc2ccccc2)-c2c(O)ccc(O)c2C(=O)c13.Cl | 860 | 25 | 104 | -1.5
16 | CCN(CC)CCNc1ccc2c3c(nn2CCNCCO)-c2c(O)ccc(O)c2C(=O)c13.Cl | 510 | 50 |  | >6.7
17 | CN(C)CCNCCNc1ccc2c3c(nn2CCCN)-c2c(O)ccc(O)c2C(=O)c13.Cl | 640 | 25 | 228 | 5.6
18 | CCN(CC)CCNc1ccc2c3c(nn2CCNCCO)-c2ccccc2C(=O)c13.Cl | 60 | 12.5 | 158 | 1.8
19 | CN(C)CCNCCNc1ccc2c3c(nn2CC(O)CO)-c2c(O)ccc(O)c2C(=O)c13.Cl (configuration not stated) | 2200 | 400 | 281 | 6.7
20 | CCN(CC)CC(O)Cn1nc2c3c(c(NCCNCCO)ccc31)C(=O)c1c(O)ccc(O)c1-2.Cl (configuration not stated) | 840 | 12.5 | 223 | 5.3
21 | CN(C)CCNc1ccc2c3c(nn2CCO)-c2c(O)ccc(O)c2C(=O)c13.Cl | 15 | 200 | 283 | 6.6
22 | Cl.O=C1c2c(O)ccc(O)c2-c2nn(CCNCCO)c3ccc(NCCN4CCOCC4)c1c23 | 650 | 50 | 177 | 2.9

Row | SMILES | IC50 (L1210) [nM] | Dose (P388 [1]) [mg/kg] | T/C (P388 [2]) [%] | Activity (P388 [3])
23 | CNc1ccc2c3c(nn2CCNCCO)-c2ccccc2C(=O)c13.Cl | 740 | 200 | 127 | -0.7
24 | CNCCNc1ccc2c3c(nn2CCN)-c2c(O)ccc(O)c2C(=O)c13 | 700 |  |  | 
25 | CCN(CC)CCCCCCCNc1ccc2c3c(nn2CCN(CC)CC)-c2ccccc2C(=O)c13.Cl | 630 | 25 | 104 | -1.5
26 | CN(CCO)CCn1nc2c3c(c(NCCNCCO)ccc31)C(=O)c1c(O)ccc(O)c1-2.Cl | 330 | 12.5 |  | 4.2
27 | Cl.NCCNc1ccc2c3c(nn2CCN)-c2c(O)ccc(O)c2C(=O)c13 | 480 | 12.5 | 221 | 5.6
28 | Cl.O=C1c2c(O)ccc(O)c2-c2nn(CCNCCO)c3ccc(NCCNCCO)c1c23 | 740 | 6.25 |  | 4.6
29 | CN(C)CCNCCNc1ccc2c3c(nn2CCNCCO)-c2c(O)ccc(O)c2C(=O)c13.Cl | 760 | 50 | 254 | >6.8
30 | CCN(CC)CCNc1ccc2c3c(nn2CCN(CC)CC)-c2c(O)ccc(O)c2C(=O)c13.Cl | 550 | 100 | 180 | 3.5
31 | CN(C)CCNc1ccc2c3c(nn2CCNCCO)-c2c(O)ccc(O)c2C(=O)c13.Cl | 230 | 12.5 | 250 | >6.6
32 | CCN(CC)CCNc1cccc2c1C(=O)c1cccc3c1c-2nn3CCN(CC)CC.Cl | 600 | 50 | 103 | -1.5
33 | Cl.O=C1c2c(O)ccc(O)c2-c2nn(CCNCCO)c3ccc(NCCCN(CCO)CCO)c1c23 | 920 | 100 | 194 | 3.6
34 | CCN(CC)CCn1nc2c3c(c(NCCN4CCNCC4)ccc31)C(=O)c1ccccc1-2.Cl | 500 | 25 | 109 | -1.3
35 | Cl.NCCNc1ccc2c3c(nn2CCNCCO)-c2ccccc2C(=O)c13 | 69 | 25 |  | 4.4
36 | CCN(CC)CCNc1ccc2c3c(nn2CCO)-c2ccccc2C(=O)c13.Cl | 880 | 400 | 145 | 0.8
37 | CCN(CC)CCNc1ccc2c3c(nn2CC(O)CN(CC)CC)-c2c(O)ccc(O)c2C(=O)c13.Cl (configuration not stated) | 1300 | 100 |  | 1.2
38 | CN(C)CCCn1nc2c3c(c(NCCNCCO)ccc31)C(=O)c1c(O)ccc(O)c1-2.Cl | 590 | 12.5 |  | 5.4
39 | CCN(CC)CCn1nc2c3c(c(NCCN4CCOCC4)ccc31)C(=O)c1ccccc1-2.Cl | 480 | 400 |  | >6.8
40 | Cl.NCCn1nc2c3c(c(NCCNCCO)ccc31)C(=O)c1ccccc1-2 | 80 | 25 |  | 3.7
41 | CN(C)CCN(C)c1ccc2c3c(nn2CCNCCO)-c2c(O)ccc(O)c2C(=O)c13.Cl | 630 | 12.5 |  | 4.9
42 | NCCCNc1ccc2c3c(nn2CCN)-c2c(O)ccc(O)c2C(=O)c13 | 310 |  |  | 
43 | CCN(CC)CCn1nc2c3c(c(NCCN4CCN(C(=O)OCc5ccccc5)CC4)ccc31)C(=O)c1ccccc1-2 | 390 |  |  | 
